≈ marks a conversion by molar mass, not a printed value. Where only a bound is given, the exact number is not on record here.

The values below come from ChEMBL document CHEMBL2169833, “Solubility-driven optimization of phosphodiesterase-4 inhibitors leading to a clinical candidate” (J Med Chem, 2012).

Series [1] can be described thus: Thermodynamic aqueous solubility of the compound at pH 6.8. Format: physicochemical. As to conditions: buffer; for solubility thermodynamic: read-out: Therm_solubility.
For series [2], the target named is 3',5'-cyclic-AMP phosphodiesterase 4D (Homo sapiens, UniProt Q08499). The series is described as follows: Inhibition of human PDE4D-mediated [3H]CAMP hydrolysis after 30 to 60 mins by scintillation proximity assay. The method in brief:
(§1)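 Enzyme was diluted in 10 mM Tris-HCl pH 7.5 with 1 mM EDTA to give 10–30% substrate hydrolysis. Substrate was [3H]-cAMP (0.1 μCi) with 1 μM cAMP. Inhibitors were tested at 10 concentrations with 1% DMSO, 30−60 min at room temperature, stopped with PDE SPA beads and counted. IC50 came from curves. Mean of ≥2 experiments in duplicate, SEM where n ≥ 3.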
On the technique in general: SPA uses beads or plates that emit light when radiolabelled molecules are held near them.

For series [3], the target named is 3',5'-cyclic-AMP phosphodiesterase 4B (Homo sapiens, UniProt Q07343). The series is described as follows: Inhibition of human PDE4B-mediated [3H]CAMP hydrolysis after 30 to 60 mins by scintillation proximity assay. In outline:
as §1

The target in series [4] is 3',5'-cyclic-AMP phosphodiesterase 4A (Homo sapiens, UniProt P27815). The series is described as follows: Inhibition of human PDE4A-mediated [3H]CAMP hydrolysis after 30 to 60 mins by scintillation proximity assay. The method in brief:
as §1

A short description of series [5]: Half life in ferret at 3.42 umol/kg, ig. Format: ADME, organism-based, Mustela putorius furo. As to conditions: in vivo, po. In outline: (§2)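 Ferret PK after intragastric dosing as a solution in PEG200/saline (50/50, v/v) at 3.42 μmol/kg, with one compound at 2.98 μmol/kg. Plasma levels were measured. Detection limits were 0.5 μM for roflumilast and <0.02 μM for its N-oxide metabolite.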

Series [6] in a line: AUC total in ferret at 3.42 umol/kg, ig. Format: ADME, organism-based, Mustela putorius furo. As to conditions: plasma, po. The method in brief:
as §2

Series [7] is described as follows: Tmax in ferret at 3.42 umol/kg, ig. Format: ADME, organism-based, Mustela putorius furo. As to conditions: in vivo, po. The method in brief:
as §2

Series [8] can be described thus: Cmax in ferret at 3.42 umol/kg, ig. The arrangement: dose 3.42 umol/kg, route intragastric. To be noted: in vivo, po. Format: ADME, organism-based, Mustela putorius furo. The method in brief: as §2
Series [9] relates to Mustela putorius furo. The series is described as follows: Toxicity in ferret assessed as emesis at 0.075 to 4.8 mg/kg, po after 4 hrs. Format: organism-based. Further details: dose 0.075-4.8 mg/kg, route oral. To be noted: in vivo.
Series [10] concerns Rattus norvegicus. Briefly: Antiinflammatory activity in po dosed ovalbumin-sensitized Brown Norway rat assessed as inhibition of ovalbumin-induced eosinophil influx into BALF administered 2 hrs prior to ovalbumin-challenge measured after 24 hrs. The format is functional. In outline: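 Brown Norway rats were actively sensitized and dosed orally at 0.3, 1 or 3 mg/kg, or with vehicle PEG200:saline 1:1, 2 h before inhaled ovalbumin challenge. Saline-challenged rats served as controls. Eosinophils were counted in BAL fluid 24 h after challenge. Mean ± SEM, 5−10 animals per group. ED50 was estimated.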

The target in series [11] is Phosphodiesterase 4 (Homo sapiens, UniProt P27815+Q08499+Q07343+Q08493). The series is described as follows: Inhibition of PDE4 in human PBMC assessed as inhibition of LPS-induced TNFalpha production incubated for 10 mins prior to LPS-challenge measured after 20 hrs by sandwich ELISA. In outline: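 Human PBMC were isolated from normal donors by Ficoll−Hypaque and grown at 1 × 10⁶ cells/mL in RPMI1640 with 10% FCS. Compound was preincubated 10 min, then LPS added (10 ng/mL, stock added). Cells were incubated 20 h at 37 °C in 5% CO₂. Supernatant TNF-α was measured by sandwich ELISA at OD405 (sensitivity ~10 pg/mL). IC50 came from inhibition curves.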
For orientation: In an ELISA, binding on a coated surface is turned into a signal by an enzyme label.

A short description of series [12]: Oral bioavailability in rat at 4.2 umol/kg. The format is ADME, organism-based. As to conditions: in vivo, 4.2 umol/kg. In outline:
(§3)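 Rat PK after iv and po dosing, some compounds given as the potassium or sodium salt. Vehicle was PBS or 25/75 PEG200/PBS. Dose matched formulation strength: iv 1.05, 2.1 or 4.2 μmol/kg; po 2.1 or 4.2 μmol/kg. For some compounds iv and po used the same dose (2.1 or 4.2 μmol/kg).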

The nature of series [13]: Oral bioavailability in rat at 2.1 umol/kg. Format: ADME, organism-based. To be noted: in vivo, 2.1 umol/kg. In outline: as §3
Series [14] is described as follows: Half life in rat at 2.1 umol/kg, po. The format is ADME, organism-based. To be noted: in vivo. In outline: as §3
Series [15] can be described thus: AUC total in rat at 2.1 umol/kg, po. Format: ADME, organism-based, Plasma. As to conditions: plasma, 2.1 umol/kg. The method in brief: as §3
Series [16] can be described thus: Tmax in rat at 2.1 umol/kg, po. Format: ADME, organism-based. As to conditions: in vivo. The method in brief: as §3
Series [17] in a line: Cmax in rat at 2.1 umol/kg, po. Format: ADME, organism-based. To be noted: in vivo. Further details: dose 2.1 umol/kg, route oral. In outline: as §3
A short description of series [18]: Clearance in rat at 1.05 umol/kg, iv. Format: ADME, organism-based. As to conditions: in vivo. The method in brief:
as §3

The nature of series [19]: Volume of distribution at steady state in rat at 1.05 umol/kg, iv. Format: ADME, organism-based. To be noted: in vivo, read-out: Vdss. The method in brief:
as §3

Series [20] relates to Mus musculus. Briefly: Antiinflammatory activity in po dosed BALB/c mouse assessed as inhibition of LPS-induced neutrophil influx into BALF administered 1 hr prior to LPS-challenge measured after 3 hrs. The format is functional. In outline: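 Mice were given vehicle (PEG200:saline 1:1) or compound orally at 1−30 mg/kg, 1 h before LPS challenge. The control group got vehicle with PBS challenge. Animals were killed 3 h after challenge. Pooled from two experiments, 6−15 mice per group. Mann−Whitney test versus vehicle/LPS animals.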

Chain of 3',5'-cyclic-AMP phosphodiesterase 4D (Q08499 whole entry): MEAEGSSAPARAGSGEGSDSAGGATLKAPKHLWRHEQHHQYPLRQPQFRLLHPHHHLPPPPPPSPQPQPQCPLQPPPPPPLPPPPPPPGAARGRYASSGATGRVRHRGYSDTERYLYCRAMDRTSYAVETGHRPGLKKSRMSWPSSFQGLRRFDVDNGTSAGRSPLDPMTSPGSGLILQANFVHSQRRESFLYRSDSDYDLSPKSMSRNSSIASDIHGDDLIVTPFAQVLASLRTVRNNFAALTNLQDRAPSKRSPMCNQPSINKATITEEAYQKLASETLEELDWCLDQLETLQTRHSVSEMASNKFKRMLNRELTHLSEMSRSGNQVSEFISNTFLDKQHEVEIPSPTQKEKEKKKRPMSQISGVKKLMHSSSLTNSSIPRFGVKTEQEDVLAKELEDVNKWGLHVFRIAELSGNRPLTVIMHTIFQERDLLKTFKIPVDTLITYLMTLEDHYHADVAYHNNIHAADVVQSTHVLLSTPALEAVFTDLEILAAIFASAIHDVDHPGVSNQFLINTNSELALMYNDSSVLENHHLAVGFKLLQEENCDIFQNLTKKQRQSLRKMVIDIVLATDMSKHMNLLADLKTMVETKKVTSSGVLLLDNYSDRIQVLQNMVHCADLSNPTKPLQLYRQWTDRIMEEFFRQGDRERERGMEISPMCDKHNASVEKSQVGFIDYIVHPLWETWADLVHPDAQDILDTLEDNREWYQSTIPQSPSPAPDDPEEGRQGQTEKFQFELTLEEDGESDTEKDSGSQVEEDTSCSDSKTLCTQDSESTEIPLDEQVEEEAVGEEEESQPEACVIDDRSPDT
Chain of 3',5'-cyclic-AMP phosphodiesterase 4A (P27815 whole entry): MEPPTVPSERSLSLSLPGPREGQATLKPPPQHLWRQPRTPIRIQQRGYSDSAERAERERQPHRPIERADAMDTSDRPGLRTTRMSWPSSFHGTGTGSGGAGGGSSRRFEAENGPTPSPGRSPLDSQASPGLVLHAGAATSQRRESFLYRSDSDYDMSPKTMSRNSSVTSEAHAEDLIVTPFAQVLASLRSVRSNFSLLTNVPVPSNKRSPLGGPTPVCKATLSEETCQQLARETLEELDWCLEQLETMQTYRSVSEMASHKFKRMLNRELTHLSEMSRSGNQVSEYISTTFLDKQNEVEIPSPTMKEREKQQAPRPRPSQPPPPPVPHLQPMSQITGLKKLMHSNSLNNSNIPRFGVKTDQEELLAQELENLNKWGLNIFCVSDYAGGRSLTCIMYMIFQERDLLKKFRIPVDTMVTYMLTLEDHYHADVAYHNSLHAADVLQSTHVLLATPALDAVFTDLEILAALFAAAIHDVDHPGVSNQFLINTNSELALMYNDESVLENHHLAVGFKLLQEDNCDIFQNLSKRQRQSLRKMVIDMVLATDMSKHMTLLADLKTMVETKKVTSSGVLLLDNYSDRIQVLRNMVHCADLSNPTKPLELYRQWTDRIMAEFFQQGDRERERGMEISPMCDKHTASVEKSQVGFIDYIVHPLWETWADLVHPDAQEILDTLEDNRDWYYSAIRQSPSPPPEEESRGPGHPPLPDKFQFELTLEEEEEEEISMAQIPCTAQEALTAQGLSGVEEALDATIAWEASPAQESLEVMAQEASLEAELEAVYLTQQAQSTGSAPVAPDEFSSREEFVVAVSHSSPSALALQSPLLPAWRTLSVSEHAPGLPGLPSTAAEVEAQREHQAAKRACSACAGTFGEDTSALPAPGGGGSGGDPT
Chain of 3',5'-cyclic-AMP phosphodiesterase 4B (Q07343 whole entry): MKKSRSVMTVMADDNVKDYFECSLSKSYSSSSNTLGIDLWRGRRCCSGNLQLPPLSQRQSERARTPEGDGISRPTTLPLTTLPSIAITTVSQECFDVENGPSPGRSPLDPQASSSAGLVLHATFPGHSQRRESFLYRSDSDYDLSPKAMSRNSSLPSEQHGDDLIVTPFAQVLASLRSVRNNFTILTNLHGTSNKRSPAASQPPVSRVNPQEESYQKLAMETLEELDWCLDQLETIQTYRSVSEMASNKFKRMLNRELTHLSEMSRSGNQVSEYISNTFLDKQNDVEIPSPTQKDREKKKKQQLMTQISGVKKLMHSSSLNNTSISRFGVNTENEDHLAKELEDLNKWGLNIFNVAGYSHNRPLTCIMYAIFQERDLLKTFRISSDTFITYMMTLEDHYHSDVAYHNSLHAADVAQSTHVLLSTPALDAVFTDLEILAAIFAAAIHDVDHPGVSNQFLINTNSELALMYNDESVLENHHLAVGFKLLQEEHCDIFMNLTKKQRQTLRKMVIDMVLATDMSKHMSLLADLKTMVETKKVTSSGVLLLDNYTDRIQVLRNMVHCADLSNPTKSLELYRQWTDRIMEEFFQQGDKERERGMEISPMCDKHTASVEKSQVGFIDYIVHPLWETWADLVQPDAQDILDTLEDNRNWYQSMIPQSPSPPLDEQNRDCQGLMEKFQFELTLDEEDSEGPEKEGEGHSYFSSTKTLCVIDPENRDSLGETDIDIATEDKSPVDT

The term IC50 denotes the midpoint of a concentration-inhibition curve. For `O=C(O)C1CCN(c2cc3cccnc3c(-c3cccc(OC(F)(F)F)c3)n2)CC1`, the solubility thermodynamic in [1] amounted to 1950 µg/mL (≈ 4670 µM). Also, the IC50 came to 0.03 µM in [2], 0.225 µM in series [3] and 0.371 µM in series [4].

A word on the half-life: it is how long it takes for the measured level to halve. Lower therefore signals rapid decline. For orientation: AUC means concentration integrated over time. As usually defined, the Tmax is the time at which the peak concentration occurs. Usually Cmax stands for the maximum level reached in the sampled fluid or tissue. One may read the ED50 as the dose that gives a 50% effect, or the effect in half of the subjects. Consider `O=C(O)[C@H]1CC[C@H](c2cc3cccnc3c(-c3cccc(OC(F)(F)F)c3)n2)CC1` [listing 1 of 2 here], for which the half-life in series [5] worked out at 1.87 h. This molecule also gave an area under the curve (AUC) in series [6] of 49.7 µM·h. In addition, the Tmax in series [7] was 1.75 h. For the same molecule, in series [8], the highest concentration (Cmax) turned out to be 10.5 µM. For the same molecule, the Activity result in series [9] is “Non-toxic”. The ED50 in series [10] was determined as 2 mg/kg. The solubility thermodynamic in series [1] worked out at 6 µg/mL (≈ 14.4 µM). For the same molecule, the concentration for half-maximal inhibition (IC50) in series [11] turned out to be 0.052 µM; in [2], 0.024 µM; in series [3], 0.043 µM; in series [4], 0.107 µM.

Turning to `O=C(O)C1CCN(c2cc3cccnc3c(-c3cccc(F)c3)n2)CC1`, in series [1], the solubility thermodynamic is above 4000 µg/mL. Besides, the concentration for half-maximal inhibition (IC50) turned out to be 0.769 µM in [11], 0.051 µM in series [2], 1.33 µM in [3] and 0.587 µM in series [4].

For the molecule `N#Cc1cccc(-c2nc([C@H]3CC[C@H](C(=O)O)CC3)cc3cccnc23)c1`, in [12], the bioavailability came to 92%. For the same molecule, in series [1], the Therm_solubility stood at 430 µg/mL. Also, the half-maximal inhibitory concentration (IC50) in [11] was found to be 0.053 µM; in [2], 0.041 µM; in [3], 0.093 µM; in series [4], 0.16 µM.

The clearance is the rate of elimination divided by the concentration. On to `O=C([O-])C1CCN(c2cc3cccnc3c(-c3cccc(OC(F)(F)F)c3)n2)CC1.[Na+]`, for which the bioavailability in series [13] is 149%. The molecule further gave a half-life in series [14] of 7 h. The molecule further showed an AUC in series [15] of 54.4 µM·h. Also, the Tmax in series [16] is 2.88 h. Besides, in [17], the Cmax stood at 4.49 µM. In series [18], this molecule displayed a clearance of 0.98 mL/min/kg. The Vd in [19] stood at 0.25 L/kg.

As to `O=C(Nc1c(Cl)cncc1Cl)c1ccc(OC(F)F)c(OCC2CC2)c1` [ROFLUMILAST], the Activity entry in series [9] is on record as “Toxic”. Moreover, the 50% effective dose (ED50) in series [20] worked out at 12.4 mg/kg; in [10], 0.74 mg/kg.

Turning to `O=C(O)C1CCN(c2cc3cccnc3c(-c3cccc(Cl)c3)n2)CC1`, in series [1], the solubility thermodynamic came to 140 µg/mL (≈ 381 µM). Also, the IC50 in series [11] was 0.541 µM; in series [2], 0.03 µM; in [3], 0.187 µM; in [4], 0.364 µM.

For `O=C(O)[C@H]1CC[C@H](c2cc3cccnc3c(-c3cccc(OC(F)(F)F)c3)n2)CC1` [listing 2 of 2 here], the inhibition entry in series [10] is “Dose-dependent effect”.

As to `O=C(O)[C@H]1CC[C@H](c2cc3cccnc3c(-c3cccc(F)c3)n2)CC1`, in series [10], the inhibition entry is “Dose-dependent effect”.

With `COc1cccc(-c2nc(N3CCC(C(=O)O)CC3)cc3cccnc23)c1`, in series [1], the solubility thermodynamic is above 1000 µg/mL. Also, the 50% inhibitory concentration (IC50) is 1.93 µM in [11], 0.045 µM in [2], 0.615 µM in series [3] and 0.537 µM in series [4].
